# Data: PubChem BioAssay
# Calls of active or inactive are those of the source.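 How the source made its calls, unless noted: active means Her2 level under about 52% in both replicate screens, with viability over 70% of control (limit read from the data); inconclusive means Her2 under the limit in one screen only, or viability under 70%; inactive means Her2 level above the set limit.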
# Experiments:
# [1] = Her2 expression decrease, cell viability multiplex – SKBR3 breast tumor cells, AlphaScreen, ATP viability, primary screen (AID 461); conditions: SKBR3 Her2 protein level, 18-24 h, measured here: SKBR3 viability, ATP luminescence, at 10 µM;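 on Her2 level: lower value means less Her2 protein in the cells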;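 on viability: percent of carrier control wells set as 100% viability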
# [2] = molecular target: Receptor tyrosine-protein kinase erbB-2 (Homo sapiens) (UniProt P04626); assay: as above; conditions: 18-24 h, at 10 µM, stronger effect = lower value
# Chain of Receptor tyrosine-protein kinase erbB-2 (Homo sapiens) (P04626 whole entry, looked up): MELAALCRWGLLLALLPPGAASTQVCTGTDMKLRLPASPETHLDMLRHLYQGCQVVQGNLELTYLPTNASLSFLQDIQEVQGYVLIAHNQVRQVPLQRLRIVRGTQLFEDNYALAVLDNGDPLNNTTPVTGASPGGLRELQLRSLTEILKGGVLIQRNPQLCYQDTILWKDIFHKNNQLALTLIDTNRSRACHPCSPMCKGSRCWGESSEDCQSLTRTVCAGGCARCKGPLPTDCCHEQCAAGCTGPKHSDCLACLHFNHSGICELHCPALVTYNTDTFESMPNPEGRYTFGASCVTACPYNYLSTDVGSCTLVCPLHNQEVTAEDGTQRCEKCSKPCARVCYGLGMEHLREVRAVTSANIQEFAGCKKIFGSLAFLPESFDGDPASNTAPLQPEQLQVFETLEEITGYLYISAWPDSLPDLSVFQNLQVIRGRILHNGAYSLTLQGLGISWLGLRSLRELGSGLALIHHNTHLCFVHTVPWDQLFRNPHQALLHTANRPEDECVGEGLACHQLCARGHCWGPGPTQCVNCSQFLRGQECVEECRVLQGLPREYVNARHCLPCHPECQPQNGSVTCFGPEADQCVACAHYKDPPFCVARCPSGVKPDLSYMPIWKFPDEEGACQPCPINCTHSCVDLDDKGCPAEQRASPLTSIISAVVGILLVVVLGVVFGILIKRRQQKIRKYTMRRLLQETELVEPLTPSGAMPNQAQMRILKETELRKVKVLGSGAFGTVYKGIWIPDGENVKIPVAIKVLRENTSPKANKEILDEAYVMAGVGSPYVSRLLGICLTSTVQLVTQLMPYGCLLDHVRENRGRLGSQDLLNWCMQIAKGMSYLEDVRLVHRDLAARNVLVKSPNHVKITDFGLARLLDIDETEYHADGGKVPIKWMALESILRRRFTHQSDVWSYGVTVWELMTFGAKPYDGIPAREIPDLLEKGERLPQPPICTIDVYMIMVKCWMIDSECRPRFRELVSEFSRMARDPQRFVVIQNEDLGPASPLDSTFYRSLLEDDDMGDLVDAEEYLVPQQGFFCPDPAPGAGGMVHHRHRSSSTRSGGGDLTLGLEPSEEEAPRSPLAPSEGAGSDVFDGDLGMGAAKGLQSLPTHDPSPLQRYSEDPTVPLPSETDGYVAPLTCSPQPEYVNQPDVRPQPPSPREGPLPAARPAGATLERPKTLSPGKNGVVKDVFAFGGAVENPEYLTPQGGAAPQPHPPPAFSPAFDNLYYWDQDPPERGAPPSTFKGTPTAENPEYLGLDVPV
# [3] = reduced viability of SK-BR-3 breast cancer cells – cell-based, 24 h, human, pilot screen (AID 572;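 active means viability at or below 10% of carrier control in both of two separate runs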;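 further: compound exposure lasted between 18 and 24 h rather than exactly 24 h; 100% = carrier-treated control wells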); conditions: SK-BR-3 viability, CellTiter-Glo luminescence, at 10 µM, stronger effect = lower value
# [4] = HUVEC growth inhibition – cell-based, human, primary screen (AID 575;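 active means viability at or below 30% in both replicate assays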;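 further: 100% = median of untreated cell wells with 0.1% DMSO on each plate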); conditions: HUVEC proliferation, CellTiter-Glo luminescence, 72 h; at 10 µM; stronger effect = lower value
# Method in brief: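 Assay system: Primary human umbilical vein endothelial cells | Quantity: 1250 cells per well | Medium: Supplemented EBM, 2% fetal bovine serum | Detection: CellTiter-Glo luminescence measuring cellular ATP | Read-out: % viability vs DMSO wells | Plate: Collagen-coated 384-well format | Times: 72 h exposure, 37 °C, 5% CO2, 30 min RT equilibration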
# [5] = H69AR cell proliferation blockers – human, duplicate replicates, primary screen (AID 580;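 active means viability at or under a set limit in both replicates, limit being median viability minus 3 SD, cut at about 48% in these data, passing the limit was not always enough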;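 further: 100% = mean luminescence of untreated wells and 0% = no signal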); conditions: H69AR lung tumor cells viability, ATP luminescence, 72 h; at 10 µM; stronger effect = lower value
# [6] = MRP1 drug-resistance reversers in H69AR cells – cell-based, doxorubicin co-treatment, pilot screen (AID 601;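 active means viability loss from added drug above about 55%, and viability with drug at most 40%, in both replicates, limit read from the data, passing the limit was not always enough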); conditions: CellTiter-Glo, 72 h, at 10 µM; for differential viability (reversal): stronger effect = higher value
# [7] = yeast transport mutant growth inhibition pilot in 384-well plates, post-Golgi transport modulator project (AID 636; in the data active means inhibition above about 31%); conditions: absorbance 615 nm, about 18 h, stronger effect = higher value
# [8] = growth suppression of yeast trafficking mutant, preliminary HTS, modulators of trafficking downstream of Golgi apparatus project, 1536-format plate, OD 615 nm (AID 637; in the data active means inhibition above about 30%); conditions: yeast transport mutant growth, absorbance 615 nm, 18 h; stronger effect = higher value
# [9] = H69AR cells + 2 uM doxorubicin, measured here: viability with 2 uM doxorubicin, stronger effect = lower value
# [10] = H69AR cells, compound alone cytotoxicity
Structure (SMILES),viability [1] [%],Her2 level [2],viability [3],viability [4],viability [5],differential viability (reversal) ([6]; H69AR cells + 2 uM doxorubicin),"viability [6, 9] [%]","viability [6, 10] [%]",inhibition [7],inhibition [8]
c1ccc(-n2cnc3cc(NCc4ccccn4)ccc32)cc1,109,90.5% (inactive),109% (inactive),102% (inactive),86.4% (inactive),2.47% (inactive),84,86.4,-5.27% (inactive),2.7% (inactive)
COc1cccc(C(=O)Nc2ncc3c(n2)CC(C)CC3=O)c1 (stereo not given),97.5,88.5% (inactive),97.5% (inactive),107% (inactive),109% (inactive),9.34% (inactive),100,109,-2.16% (inactive),2.22% (inactive)
COCCNC(=O)C(c1cccc(OC)c1)N(Cc1cccs1)C(=O)Cn1nnc2ccccc21 (stereo not given),110,82% (inactive),110% (inactive),105% (inactive),99.2% (inactive),4.64% (inactive),94.5,99.2,-3.6% (inactive),1.48% (inactive)
O=C(NCc1cccs1)C1CCCN(c2ncccn2)C1 (stereo not given),104,89.5% (inactive),104% (inactive),105% (inactive),94.8% (inactive),8.86% (inactive),85.9,94.8,-2.4% (inactive),-1.94% (inactive)
CCc1cc2c(=O)n(C(C)C(=O)OC3CCCCC3)cnc2s1 (stereo not given),102,117% (inactive),102% (inactive),90.1% (inactive),81.6% (inactive),-4.32% (inactive),85.9,81.6,-6.62% (inactive),-5.83% (inactive)
Cc1nn(-c2ccc(F)cc2)c2nc(N)c(C#N)c(-c3cccs3)c12,80.5,75.5% (inactive),80.5% (inactive),85.4% (inactive),86.2% (inactive),4.98% (inactive),81.3,86.2,-0.79% (inactive),3.44% (inactive)
COc1ccc(NC(=O)CCc2nc(-c3ccccc3F)no2)cc1,115,99% (inactive),115% (inactive),91.9% (inactive),93.6% (inactive),4.53% (inactive),89.1,93.6,-0.26% (inactive),-0.66% (inactive)
Cn1c(-c2cc(Br)ccc2O)n[nH]c1=S,89.5,110% (inactive),89.5% (inactive),87% (inactive),92.9% (inactive),3.24% (inactive),89.7,92.9,4.03% (inactive),-9.84% (inactive)
CC(=O)NCCn1ccc2ccccc21,117,106% (inactive),117% (inactive),96.4% (inactive),91.7% (inactive),-3.84% (inactive),95.5,91.7,-4.13% (inactive),3.93% (inactive)
Cc1ccc(Cn2nnc3c(=O)n(CC(=O)NCC4CCCO4)cnc32)cc1 (stereo not given),97,88.5% (inactive),97% (inactive),105% (inactive),104% (inactive),13.4% (inactive),90.4,104,-6.05% (inactive),-0.79% (inactive)
Cn1c2ccc(F)cc2c2ncn(CCN3CCOCC3)c(=O)c21,88.5,82.5% (inactive),88.5% (inactive),98.6% (inactive),97.4% (inactive),6.95% (inactive),90.4,97.4,-6% (inactive),-3.02% (inactive)
C=CCn1c(SCC(=O)O)nnc1-c1cccc(Cl)c1,116,107% (inactive),116% (inactive),103% (inactive),109% (inactive),12.6% (inactive),96.3,109,-5.19% (inactive),-3.67% (inactive)
COc1ccc(Cl)cc1S(=O)(=O)n1cnc2ccccc21,99,106% (inactive),99% (inactive),59.1% (inactive),33.7% (active),-49.8% (inactive),83.5,33.7,-4.59% (inactive),-2.3% (inactive)
c1ccc(CCNc2ccc3nncn3n2)cc1,82,89.5% (inactive),82% (inactive),95.6% (inactive),86.5% (inactive),3.48% (inactive),83,86.5,-2.53% (inactive),0.98% (inactive)
O=C(Cn1nnc2ccccc2c1=O)NC1CCCc2ccccc21 (stereo not given),77,97.5% (inactive),77% (inactive),101% (inactive),103% (inactive),7.25% (inactive),95.4,103,-2.67% (inactive),4.68% (inactive)
Cn1c(=O)c2c(nc(NCc3ccc4c(c3)OCO4)n2Cc2ccccc2F)n(C)c1=O,82,60% (inactive),82% (inactive),105% (inactive),76% (inactive),-8.01% (inactive),84,76,-3.65% (inactive),7.3% (inactive)
CC1(C)Cc2nc3oc4c(N(CCO)Cc5ccccc5)ncnc4c3cc2CO1,95.5,86.5% (inactive),95.5% (inactive),92.5% (inactive),86.2% (inactive),4.17% (inactive),82.1,86.2,-1.76% (inactive),-4.33% (inactive)
CCOc1cc(S(=O)(=O)N2CCC(Cc3ccccc3)CC2)c(OCC)cc1-n1cnnn1,77.5,102% (inactive),77.5% (inactive),90.7% (inactive),99.7% (inactive),32.5% (inactive),67.2,99.7,5.95% (inactive),-1.59% (inactive)
Cc1c(CCC#N)c(N2CCN(C3CCCCC3)CC2)n2c(nc3ccccc32)c1C#N,88,83.5% (inactive),88% (inactive),74.7% (inactive),32.5% (active),10.4% (inactive),22.1,32.5,-5.48% (inactive),-0.16% (inactive)
CCOC(=O)c1cccc(NC(=O)CSc2nnc(-c3cccnc3)n2CC)c1,88.5,95% (inactive),88.5% (inactive),101% (inactive),109% (inactive),13.3% (inactive),95.2,109,-4.67% (inactive),0% (inactive)
CCOC(=O)c1[nH]nc(-c2c(O)cc(C)cc2O)c1-c1csc(C)n1,94,106% (inactive),94% (inactive),106% (inactive),96.5% (inactive),6.7% (inactive),89.8,96.5,-6.71% (inactive),-2.91% (inactive)
CCCc1cc(=O)n2[nH]c(-c3ccc(Br)cc3)cc2n1,90.5,71.5% (inactive),90.5% (inactive),56.2% (inactive),73.1% (inactive),-15.6% (inactive),88.7,73.1,-2.76% (inactive),-1.9% (inactive)
N#Cc1cnc(SCC(=O)Nc2ccccc2C(F)(F)F)nc1N,88.5,81.5% (inactive),88.5% (inactive),99.7% (inactive),90.2% (inactive),1.73% (inactive),88.5,90.2,-4.4% (inactive),5.9% (inactive)
CCCCOc1ccc(-c2nnn(CC(=O)Nc3ncc(CC(=O)OCC)s3)n2)cc1,122,100% (inactive),122% (inactive),74.5% (inactive),84% (inactive),-4.45% (inactive),88.4,84,-7.11% (inactive),-1.59% (inactive)
COc1ccc(C2CC(=O)C(C=NCCN3CCOCC3)=C(O)C2)cc1 (stereo not given),87.5,87% (inactive),87.5% (inactive),85.7% (inactive),98.5% (inactive),2.73% (inactive),95.8,98.5,-0.79% (inactive),8.69% (inactive)
CC(=O)N1CCN(S(=O)(=O)c2cccc(C(=O)Nc3ccc4c(c3)CCC4)c2)CC1,76.5,90.5% (inactive),76.5% (inactive),77.9% (inactive),98% (inactive),4.81% (inactive),93.2,98,-5.53% (inactive),5% (inactive)
COC(=O)c1cc(-c2c(C)oc3cc(O)ccc3c2=O)c(C)o1,100,90.5% (inactive),100% (inactive),91.3% (inactive),84.9% (inactive),-6.25% (inactive),91.1,84.9,-4.94% (inactive),-1.27% (inactive)
CCOC(=O)C1=C(CN2CCOCC2)NC(=O)NC1c1cc(C)ccc1C (stereo not given),92,89% (inactive),92% (inactive),101% (inactive),78.9% (inactive),16.7% (inactive),62.2,78.9,-6.76% (inactive),4.33% (inactive)
CCCCn1c(=O)[nH]c(=O)c2c1nc(-c1ccncc1)n2CCOC,108,116% (inactive),108% (inactive),90.5% (inactive),94.2% (inactive),1.93% (inactive),92.2,94.2,1.43% (inactive),-6.5% (inactive)
